From ChEMBL document CHEMBL4190388, “Discovery and Optimization of Indolyl-Containing 4-Hydroxy-2-Pyridone Type II DNA Topoisomerase Inhibitors Active against Multidrug Resistant Gram-negative Bacteria” (J Med Chem, 2018)
≈ marks a conversion by molar mass, not a printed value.

Tests used:
Klebsiella pneumoniae = assay: Antibacterial activity against wild type Klebsiella pneumoniae ATCC 35657 by CLSI M100-S17 protocol based method; assay type: functional
Mus musculus [1] = assay: Volume of distribution at steady state in CD1 mouse plasma at 10 mg/kg, iv by LC-MS/MS analysis; assay type: ADME, organism-based; conditions: in vivo
Mus musculus [2] = assay: AUC (0 to 24 hrs) in CD1 mouse plasma at 10 mg/kg, iv by LC-MS/MS analysis; assay type: ADME, organism-based; design: time < 24 hr, dose 10 mg/kg, route intravenous; conditions: in vivo
Procedure, shortened: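 CD-1 mice given a single 10 mg/kg iv dose (n = 3), in either 10% DMSO plus 1% Tween 80 in pH 8.0 phosphate buffer or 20% (2-hydroxypropyl)-β-cyclodextrin in pH 4.0 citrate buffer; plasma exposure measured.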

Acinetobacter baumannii [3] = assay: Antibacterial activity against wild type Acinetobacter baumannii ATCC BAA-747 by CLSI M100-S17 protocol based method; assay type: functional
Escherichia coli [4] = assay: Antibacterial activity against fluoroquinolone resistant Escherichia coli SKM18 by CLSI M100-S17 protocol based method; assay type: functional
Escherichia coli [5] = assay: Selectivity ratio of MIC for wild type Escherichia coli ATCC 25922 in presence of HSA to MIC for wild type Escherichia coli ATCC 25922; assay type: functional
Escherichia coli [6] = assay: Antibacterial activity against wild type Escherichia coli ATCC 25922 in presence of HSA by CLSI M100-S17 protocol based method; assay type: functional
[7] = Fraction unbound in mouse plasma at 1 uM by equilibrium dialysis method; assay type: ADME, cell-free
Acinetobacter baumannii [8] = assay: Antibacterial activity against fluoroquinolone resistant Acinetobacter baumannii isolate MMX2240 by CLSI M100-S17 protocol based method; assay type: functional
Mus musculus [9] = assay: Terminal half life in CD1 mouse plasma at 10 mg/kg, iv by LC-MS/MS analysis; assay type: ADME, organism-based; conditions: in vivo
Escherichia coli [10] = assay: Antibacterial activity against wild type Escherichia coli ATCC 25922 by CLSI M100-S17 protocol based method; assay type: functional
[11] = Oral bioavailability in CD1 mouse plasma by LC-MS/MS analysis; assay type: ADME, organism-based
Escherichia coli [12] = assay: Antibacterial activity against quinolone resistant Escherichia coli by broth microdilution method; assay type: functional; conditions: Escherichia coli; for MIC: read-out: MIC
Procedure, shortened: (§1)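 MICs were determined by CLSI broth methods, except that organisms were grown in brain–heart–infusion medium. The panel comprised wild-type and resistant E. coli and A. baumannii strains, including 12 strains whose details are given by reference.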

Escherichia coli [13] = assay: Antibacterial activity against multidrug resistant Escherichia coli by broth microdilution method; assay type: functional; conditions: Escherichia coli; for MIC: read-out: MIC; procedure, shortened: as §1
Escherichia coli [14] = assay: Antibacterial activity against wild type Escherichia coli by broth microdilution method; assay type: functional; procedure, shortened: as §1
Acinetobacter baumannii [15] = assay: Antibacterial activity against beta-lactam resistant Acinetobacter baumannii by broth microdilution method; assay type: functional; conditions: Acinetobacter baumannii; procedure, shortened: as §1
Escherichia coli [16] = assay: Antibacterial activity against beta-lactam resistant Escherichia coli by broth microdilution method; assay type: functional; conditions: Escherichia coli; for MIC: read-out: MIC; procedure, shortened: as §1
Acinetobacter baumannii [17] = assay: Antibacterial activity against aminoglycoside resistant Acinetobacter baumannii by broth microdilution method; assay type: functional; conditions: Acinetobacter baumannii; procedure, shortened: as §1
Acinetobacter baumannii [18] = assay: Antibacterial activity against multidrug resistant Acinetobacter baumannii by broth microdilution method; assay type: functional; conditions: Acinetobacter baumannii; procedure, shortened: as §1
Escherichia coli [19] = assay: Antibacterial activity against aminoglycoside resistant Escherichia coli by broth microdilution method; assay type: functional; conditions: Escherichia coli; for MIC: read-out: MIC; procedure, shortened: as §1
Acinetobacter baumannii [20] = assay: Antibacterial activity against quinolone resistant Acinetobacter baumannii by broth microdilution method; assay type: functional; conditions: Acinetobacter baumannii; procedure, shortened: as §1
Escherichia coli [21] = assay: Antibacterial activity against quinolone resistance Escherichia coli isolate ELZ4251 harboring gyrA/parC mutant by CLSI M100-S17 protocol based method; assay type: functional
Acinetobacter baumannii [22] = assay: Antibacterial activity against wild type Acinetobacter baumannii by broth microdilution method; assay type: functional; procedure, shortened: as §1
Acinetobacter baumannii [23] = assay: Antibacterial activity against carbapenem resistant Acinetobacter baumannii by broth microdilution method; assay type: functional; conditions: Acinetobacter baumannii; procedure, shortened: as §1

| Compound | MIC (Klebsiella pneumoniae) [µg/mL] | Vdss (Mus musculus [1]) [L/kg] | AUC (Mus musculus [2]) [ng·h/mL] | MIC (Acinetobacter baumannii [3]) [µg/mL] | MIC (Escherichia coli [4]) [µg/mL] | Ratio (Escherichia coli [5]) | MIC (Escherichia coli [6]) [µg/mL] | Fu [7] | MIC (Acinetobacter baumannii [8]) [µg/mL] | beta t1/2 (Mus musculus [9]) [h] | MIC (Escherichia coli [10]) [µg/mL] | bioavailability [11] [%] | MIC90 (Escherichia coli [12]) [µg/mL] | MIC (Escherichia coli [12]) [µg/mL] | MIC90 (Escherichia coli [13]) [µg/mL] | MIC (Escherichia coli [13]) [µg/mL] | MIC90 (Escherichia coli [14]) [µg/mL] | MIC50 (Acinetobacter baumannii [15]) [µg/mL] | MIC90 (Acinetobacter baumannii [15]) [µg/mL] | MIC90 (Escherichia coli [16]) [µg/mL] | other results |
| --- | --- | --- | --- | --- | --- | --- | --- | --- | --- | --- | --- | --- | --- | --- | --- | --- | --- | --- | --- | --- | --- |
| Cn1c(CNC2(C)CCC2)cc2cc3c(cc21)CCCc1c-3[nH]c(=O)c(C(=O)O)c1O | 1 (≈ 2.37 µM) | 7.1 | 4580 | 0.5 (≈ 1.19 µM) | 1 (≈ 2.37 µM) | 4 - 16 | 7.8 | 0.047 | 1 (≈ 2.37 µM) | 3.1 | 1 (≈ 2.37 µM) | 65 | – | – | – | – | – | – | – | – | – |
| CN(C)Cc1cc2cc3c(cc2n1C)OCCc1c-3[nH]c(=O)c(C(=O)O)c1O | 1 (≈ 2.61 µM) | 7.6 | 2930 | 2 (≈ 5.22 µM) | 1 (≈ 2.61 µM) | 2 - 4 | 2 | 0.21 | 3.9 (≈ 10.2 µM) | 3.1 | 1 (≈ 2.61 µM) | – | 2 (≈ 5.22 µM) | 0.25 to 8 (≈ 0.652 to 20.9 µM) | 2 (≈ 5.22 µM) | 0.25 to 8 (≈ 0.652 to 20.9 µM) | 2 (≈ 5.22 µM) | 2 (≈ 5.22 µM) | 16 (≈ 41.7 µM) | 2 (≈ 5.22 µM) | MIC50 (Escherichia coli [12]): 0.5 µg/mL (≈ 1.3 µM); MIC50 (Escherichia coli [13]): 0.5 µg/mL (≈ 1.3 µM); MIC50 (Escherichia coli [14]): 0.5 µg/mL (≈ 1.3 µM); MIC50 (Escherichia coli [16]): 0.5 µg/mL (≈ 1.3 µM); MIC (Escherichia coli [16]): 0.25 to 8 µg/mL (≈ 0.652 to 20.9 µM); MIC50 (Acinetobacter baumannii [17]): 2 µg/mL (≈ 5.22 µM); MIC90 (Acinetobacter baumannii [17]): 16 µg/mL (≈ 41.7 µM); MIC50 (Acinetobacter baumannii [18]): 2 µg/mL (≈ 5.22 µM); MIC90 (Acinetobacter baumannii [18]): 16 µg/mL (≈ 41.7 µM); MIC50 (Escherichia coli [19]): 0.5 µg/mL (≈ 1.3 µM); MIC90 (Escherichia coli [19]): 2 µg/mL (≈ 5.22 µM); MIC (Escherichia coli [19]): 0.25 to 8 µg/mL (≈ 0.652 to 20.9 µM); MIC50 (Acinetobacter baumannii [20]): 2 µg/mL (≈ 5.22 µM); MIC90 (Acinetobacter baumannii [20]): 16 µg/mL (≈ 41.7 µM); MIC (Escherichia coli [21]): 1.6 µg/mL (≈ 4.17 µM); MIC (Acinetobacter baumannii [22]): 0.25 to 16 µg/mL (≈ 0.652 to 41.7 µM); MIC50 (Acinetobacter baumannii [22]): 2 µg/mL (≈ 5.22 µM); MIC90 (Acinetobacter baumannii [22]): 16 µg/mL (≈ 41.7 µM); MIC50 (Acinetobacter baumannii [23]): 2 µg/mL (≈ 5.22 µM); MIC90 (Acinetobacter baumannii [23]): 16 µg/mL (≈ 41.7 µM) |
| Cn1c(CN2CCCC2)cc2cc3c(cc21)CCCc1c-3[nH]c(=O)c(C(=O)O)c1O | 0.78 (≈ 1.91 µM) | 8.1 | 4050 | 0.78 (≈ 1.91 µM) | 0.78 (≈ 1.91 µM) | – | 6.3 | 0.11 | 1.6 (≈ 3.93 µM) | 2.8 | 0.78 (≈ 1.91 µM) | 33 | 0.5 (≈ 1.23 µM) | 0.12 to 0.5 (≈ 0.295 to 1.23 µM) | 0.5 (≈ 1.23 µM) | 0.12 to 0.5 (≈ 0.295 to 1.23 µM) | 0.5 (≈ 1.23 µM) | 2 (≈ 4.91 µM) | 16 (≈ 39.3 µM) | 0.5 (≈ 1.23 µM) | MIC (Acinetobacter baumannii [15]; read-out: MIC): 0.12 to 16 µg/mL (≈ 0.295 to 39.3 µM); MIC (Escherichia coli [16]): 0.12 to 0.5 µg/mL (≈ 0.295 to 1.23 µM); MIC50 (Acinetobacter baumannii [17]): 2 µg/mL (≈ 4.91 µM); MIC90 (Acinetobacter baumannii [17]): 16 µg/mL (≈ 39.3 µM); MIC (Acinetobacter baumannii [17]; read-out: MIC): 0.12 to 16 µg/mL (≈ 0.295 to 39.3 µM); MIC50 (Acinetobacter baumannii [18]): 2 µg/mL (≈ 4.91 µM); MIC90 (Acinetobacter baumannii [18]): 16 µg/mL (≈ 39.3 µM); MIC (Acinetobacter baumannii [18]; read-out: MIC): 0.12 to 16 µg/mL (≈ 0.295 to 39.3 µM); MIC90 (Escherichia coli [19]): 0.5 µg/mL (≈ 1.23 µM); MIC (Escherichia coli [19]): 0.12 to 0.5 µg/mL (≈ 0.295 to 1.23 µM); MIC50 (Acinetobacter baumannii [20]): 2 µg/mL (≈ 4.91 µM); MIC90 (Acinetobacter baumannii [20]): 16 µg/mL (≈ 39.3 µM); MIC (Acinetobacter baumannii [20]; read-out: MIC): 0.12 to 16 µg/mL (≈ 0.295 to 39.3 µM); MIC (Escherichia coli [21]): 1.6 µg/mL (≈ 3.93 µM); MIC50 (Acinetobacter baumannii [22]): 2 µg/mL (≈ 4.91 µM); MIC90 (Acinetobacter baumannii [22]): 16 µg/mL (≈ 39.3 µM); MIC50 (Acinetobacter baumannii [23]): 2 µg/mL (≈ 4.91 µM); MIC90 (Acinetobacter baumannii [23]): 16 µg/mL (≈ 39.3 µM); MIC (Acinetobacter baumannii [23]; read-out: MIC): 0.12 to 16 µg/mL (≈ 0.295 to 39.3 µM) |
